Published values pooled from the literature.
Target: TGF-beta receptor type-1 (TGFBR1, Homo sapiens, UniProt P36897)
One construct used (P36897 1-503): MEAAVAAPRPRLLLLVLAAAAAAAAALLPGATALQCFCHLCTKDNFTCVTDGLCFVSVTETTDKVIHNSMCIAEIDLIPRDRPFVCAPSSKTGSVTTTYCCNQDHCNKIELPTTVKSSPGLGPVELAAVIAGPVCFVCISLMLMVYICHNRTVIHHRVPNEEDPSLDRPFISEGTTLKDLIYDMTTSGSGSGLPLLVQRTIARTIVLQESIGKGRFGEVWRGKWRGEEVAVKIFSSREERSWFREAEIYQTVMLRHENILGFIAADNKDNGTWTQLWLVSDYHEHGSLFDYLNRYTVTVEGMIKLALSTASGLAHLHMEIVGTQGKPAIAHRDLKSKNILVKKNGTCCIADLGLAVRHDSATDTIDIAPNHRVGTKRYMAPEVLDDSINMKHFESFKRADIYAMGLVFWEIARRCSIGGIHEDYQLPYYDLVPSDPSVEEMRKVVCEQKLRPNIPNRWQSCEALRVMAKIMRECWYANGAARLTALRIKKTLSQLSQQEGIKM

Structure (SMILES) | effect on | mode | technique | tested at | endpoint | result
c1ccc(-c2[nH]ncc2-c2ccnc3ccccc23)nc1 | cell-free assay |  |  | 0.5 µM | remaining signal | 41.6%
Fc1ccc(-c2c(-c3ccncc3)ncn2-c2ccc(-c3ccccc3)cc2)cc1 | cell-free assay |  | TR-FRET | 1 µM | inhibition | 21%
NS(=O)(=O)c1cc(NC(=O)Cc2ccccc2)ccc1Oc1cccc(Cl)c1 | cell-free assay |  | competition with immobilised ligand | 1 µM | remaining binding | 100%
Cc1cc(NC(=O)c2cccc3cc(-c4cccc5[nH]nc(N)c45)ccc23)ccc1F | enzyme activity | inhibitor |  | 0.1 µM | activity vs control | 120%
O=C(Nc1cnn(-c2csc(C(=O)NC3COC3)c2)c1)Nc1c(F)cccc1Cl | enzyme activity | inhibitor |  | 5 µM | remaining activity | 97.4%
CN(C)C(=O)Cn1cc(-c2nc(C3(c4ccc(-c5cnc(N)nc5)cc4)CC3)no2)cn1 | cell-free assay |  | competition with immobilised ligand | 1 µM | remaining binding | 97%
Fc1ccc(-c2ncn(-c3ccccc3)c2-c2ccncc2)cc1 | cell-free assay |  | TR-FRET | 1 µM | inhibition | 31%
CO[C@@H](C)c1c(Nc2ccc([C@@H](N(C)C(=O)C3CCS(=O)(=O)CC3)C(F)(F)F)cc2)cnc2cc(Cl)nn12 | cell-free assay |  | competition with immobilised ligand | 1 µM | remaining binding | 95%
COc1cc(-c2cc(-c3ccc(N4CCNCC4)cc3)cnc2C)cc(OC)c1OC | enzyme activity | inhibitor |  | 1 µM | inhibition | 32%
COc1cccc(F)c1Cn1cnc(-c2ccncc2)c1-c1ccc(F)cc1 | cell-free assay |  | TR-FRET | 1 µM | inhibition | 19%
CCN(CC)c1ccc(C2=NNC(=O)CC2C)cc1[N+](=O)[O-] (stereo not shown) | enzyme activity | inhibitor |  | 10 µM | remaining activity | 89%
COc1ccc2c(c1)O[C@@H](c1ccc(OC)c(OC)c1)C[C@H]2NC(=O)C1(c2ccc3c(c2)OC(F)(F)O3)CC1 | cell-free assay |  | competition with immobilised ligand | 1 µM | remaining binding | 100%
Cc1cnc(NC2CCOCC2)nc1-n1cnc(C(=O)NC(CN)c2cc(F)cc(Cl)c2)c1 (stereo not shown) | enzyme activity | inhibitor | radiometric | 1 µM | remaining activity | 98%
Cc1cccc(-c2[nH]c(C(C)(C)C)nc2-c2ccc3c(c2)OCO3)n1 | cell-free assay |  |  | 0.5 µM | remaining signal | 35.8%
CN(C)c1ncnc(-c2ccc3nc(Nc4cc(CN5CCN(C(=O)CC(F)(F)F)CC5)ccn4)[nH]c3c2)c1Cl | cell-free assay |  | competition with immobilised ligand | 1 µM | remaining binding | 100%
Cc1ccc(NC(=O)c2ccc(C)c(C(F)(F)F)c2)cc1C#Cc1nn(C2CCC(O)CC2)c2ncnc(N)c12 (stereo not shown) | cell-free assay |  |  | 10 µM | remaining signal | 105%
O=C(O)c1cc(-c2ccc(C3CCNCC3)cc2)c2ccc(-c3ccc(C(F)(F)F)cc3)cc2c1 | cell-free assay |  | competition with immobilised ligand | 1 µM | remaining binding | 81%
N#CCCc1ccc2c(c1)-c1[nH]c3ccc([N+](=O)[O-])cc3c1CC(=O)N2 | cell-free assay |  |  | 0.5 µM | remaining signal | 103%
COc1cc(/C=C/C(=O)CC(=O)/C=C/c2ccc(O)c(OC)c2)ccc1O | enzyme activity | inhibitor |  | 1 µM | activity vs control | 82%
Cc1ccc(NC(=O)c2ccc(CN3CCN(C)CC3)cc2)cc1Nc1nc(-c2cccnc2)cs1 | cell-free assay |  |  | 0.5 µM | remaining signal | 98.5%
CC(C)(C)c1nc(-c2cccc(NS(=O)(=O)c3c(F)cccc3F)c2F)c(-c2ccnc(N)n2)s1 | enzyme activity | inhibitor | radiometric | 1 µM | remaining activity | 22%
NS(=O)(=O)c1cc(NC(=O)C2(c3ccccc3Cl)CC2)ccc1Oc1cccc(Cl)c1 | cell-free assay |  | competition with immobilised ligand | 1 µM | remaining binding | 82%
CN1CC(Oc2cnc(C#N)cc2-c2ccn3nc(NC(=O)C4CC4)cc3c2)C1 | enzyme activity | inhibitor |  | 1 µM | inhibition | -9%
Fc1ccc(-c2c(-c3ccncc3)ncn2-c2ccccc2)cc1 | cell-free assay |  | TR-FRET | 1 µM | inhibition | 21%
CSc1cccnc1N1CCN(Cc2nc3ccccc3[nH]2)CC1 | cell-free assay |  | competition with immobilised ligand | 1 µM | remaining binding | 100%
O=C1NC(=O)c2cc(Nc3ccc(F)cc3)c(Nc3ccc(F)cc3)cc21 | cell-free assay |  |  | 0.5 µM | remaining signal | 98.1%
O=C(CSc1nc2nccnc2c(=O)n1CCc1ccccc1)Nc1nccs1 | enzyme activity | inhibitor |  | 10 µM | inhibition | 1%
COc1cc(Nc2cnc(C#N)c(O[C@H](C)CN(C)C)n2)ncc1-c1cnn(C)c1 | enzyme activity | inhibitor | radiometric | 1 µM | remaining activity | 122%
